{"source": "ChEMBL document CHEMBL2429840", "about": "“The lignan (-)-hinokinin displays modulatory effects on human monoamine and GABA transporter activities” (J Nat Prod, 2013)", "key": {"[1]": {"molecular_target": "Sodium-dependent serotonin transporter (Homo sapiens, UniProt P31645)", "sequence (P31645 whole entry)": "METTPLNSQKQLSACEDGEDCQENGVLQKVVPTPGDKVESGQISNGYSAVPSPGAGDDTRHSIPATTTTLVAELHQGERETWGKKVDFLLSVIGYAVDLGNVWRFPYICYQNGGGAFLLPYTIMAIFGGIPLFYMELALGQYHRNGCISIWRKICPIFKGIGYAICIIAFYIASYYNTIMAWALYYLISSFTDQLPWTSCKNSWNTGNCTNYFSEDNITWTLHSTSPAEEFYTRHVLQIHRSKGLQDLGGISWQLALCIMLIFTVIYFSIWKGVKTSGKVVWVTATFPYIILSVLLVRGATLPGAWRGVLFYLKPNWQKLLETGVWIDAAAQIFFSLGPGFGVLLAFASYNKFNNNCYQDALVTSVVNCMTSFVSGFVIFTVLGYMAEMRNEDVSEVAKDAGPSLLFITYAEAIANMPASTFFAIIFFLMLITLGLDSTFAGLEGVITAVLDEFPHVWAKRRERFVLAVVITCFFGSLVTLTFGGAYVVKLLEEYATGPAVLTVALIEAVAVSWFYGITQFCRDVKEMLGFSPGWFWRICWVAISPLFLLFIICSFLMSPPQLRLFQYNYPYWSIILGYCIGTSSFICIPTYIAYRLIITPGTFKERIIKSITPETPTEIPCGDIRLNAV", "assay": "Inhibition of human SERT expressed in MDCK cells using [3H]-serotonin as substrate after 10 mins by scintillation counting", "format": "cell-based", "method_in_brief": "(§1)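 Transfected MDCK cells were washed with PBS-CM and preincubated 10 min at room temperature with compound (0.2–200 or 0.5–500 μM) or vehicle. Uptake of 50 nM radiolabeled substrate then ran for 10 min at room temperature, with RO 41-0960 added for dopamine. Naive MDCK background was subtracted. IC50 came from nonlinear regression of three independent assays run in triplicate.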"}, "[2]": {"molecular_target": "T1, Sodium-dependent noradrenaline transporter (Homo sapiens, UniProt P23975)", "T1 sequence (P23975 whole entry)": "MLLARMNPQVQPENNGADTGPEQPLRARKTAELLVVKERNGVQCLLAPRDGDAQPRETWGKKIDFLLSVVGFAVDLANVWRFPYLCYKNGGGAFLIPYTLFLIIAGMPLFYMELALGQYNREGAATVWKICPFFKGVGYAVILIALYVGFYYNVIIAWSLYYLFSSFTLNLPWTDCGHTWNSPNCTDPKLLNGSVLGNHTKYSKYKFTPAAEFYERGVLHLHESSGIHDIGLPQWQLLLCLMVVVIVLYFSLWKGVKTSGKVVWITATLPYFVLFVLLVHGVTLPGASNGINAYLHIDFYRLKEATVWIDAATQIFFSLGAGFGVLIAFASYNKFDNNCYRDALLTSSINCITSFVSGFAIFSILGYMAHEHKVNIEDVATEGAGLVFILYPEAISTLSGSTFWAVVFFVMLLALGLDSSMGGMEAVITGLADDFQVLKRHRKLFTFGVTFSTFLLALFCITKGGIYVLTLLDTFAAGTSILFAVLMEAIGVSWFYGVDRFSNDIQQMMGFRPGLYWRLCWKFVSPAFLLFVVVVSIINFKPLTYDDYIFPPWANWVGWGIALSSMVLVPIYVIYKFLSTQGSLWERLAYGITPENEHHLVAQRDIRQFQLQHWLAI", "assay": "Inhibition of human NET expressed in MDCK cells using [3H]-norepinephrine as substrate after 10 mins by scintillation counting", "format": "cell-based", "method_in_brief": "as §1"}, "[3]": {"molecular_target": "T2, Sodium-dependent dopamine transporter (Homo sapiens, UniProt Q01959)", "T2 sequence (Q01959 whole entry)": "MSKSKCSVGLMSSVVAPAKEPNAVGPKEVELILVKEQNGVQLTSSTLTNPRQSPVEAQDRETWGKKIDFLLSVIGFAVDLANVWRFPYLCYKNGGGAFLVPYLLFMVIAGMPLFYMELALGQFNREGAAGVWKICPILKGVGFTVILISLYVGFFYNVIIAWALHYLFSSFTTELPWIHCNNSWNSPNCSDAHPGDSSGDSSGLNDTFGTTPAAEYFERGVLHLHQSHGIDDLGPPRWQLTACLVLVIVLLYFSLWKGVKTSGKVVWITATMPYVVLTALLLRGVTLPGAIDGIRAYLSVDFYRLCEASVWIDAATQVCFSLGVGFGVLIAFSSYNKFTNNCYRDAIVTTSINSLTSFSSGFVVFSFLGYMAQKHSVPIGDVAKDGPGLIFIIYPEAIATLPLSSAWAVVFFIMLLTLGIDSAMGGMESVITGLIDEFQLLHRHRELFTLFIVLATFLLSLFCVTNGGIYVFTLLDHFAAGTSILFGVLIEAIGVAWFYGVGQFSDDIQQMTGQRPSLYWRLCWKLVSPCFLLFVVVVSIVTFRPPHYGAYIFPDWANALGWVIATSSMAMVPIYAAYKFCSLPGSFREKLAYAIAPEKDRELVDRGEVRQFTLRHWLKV", "assay": "Inhibition of human DAT expressed in MDCK cells using [3H]-dopamine as substrate after 10 mins by scintillation counting", "format": "cell-based", "method_in_brief": "as §1"}, "[4]": {"molecular_target": "T3, Sodium- and chloride-dependent GABA transporter 1 (Homo sapiens, UniProt P30531)", "assay": "Inhibition of GAT-1 (unknown origin)", "method_in_brief": "(§2)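 Transporter transiently expressed in COS-7 cells, with compound tested in dose–response (EAATs at 0.5–500 μM) against vehicle. Nonspecific uptake from empty-vector (pcDNA3) COS-7 sister cultures was subtracted. IC50 came from nonlinear regression of at least three independent experiments run in triplicate.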"}, "[5]": {"molecular_target": "T1, Sodium-dependent noradrenaline transporter", "assay": "Inhibition of human NET expressed in MDCK cells using [3H]-norepinephrine as substrate at 200 uM after 10 mins by scintillation counting", "format": "cell-based"}, "[6]": {"assay": "Toxicity in Wistar rat peripheral blood micronucleus"}, "[7]": {"molecular_target": "T3, Sodium- and chloride-dependent GABA transporter 1", "assay": "Activity at GAT1 (unknown origin) expressed in african green monkey COS7 cells assessed as GABA release at 0.5 to 500 uM after 10 mins using [3H]-GABA pretreated for 1 hr before compound addition followed by wash out by reversed transport efflux assay", "format": "cell-based", "details": "COS-7", "method_in_brief": "(§3)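 Reverse-transport efflux of preloaded substrate: hDAT in MDCK GFP-hDAT cells, hNET and GAT-1 in transiently transfected COS-7 cells. Compound tested at 0.5–500 μM against vehicle (basal) release. Non-radiolabeled substrate served as the positive control for assay integrity.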"}, "[8]": {"molecular_target": "T1, Sodium-dependent noradrenaline transporter", "assay": "Activity at human NET expressed in african green monkey COS7 cells assessed as norepinephrine release at 0.5 to 500 uM after 10 mins using [3H]-norepinephrine pretreated for 1 hr before compound addition followed by wash out by reversed transport efflux assay", "format": "cell-based", "details": "COS-7", "method_in_brief": "as §3"}, "[9]": {"molecular_target": "T2, Sodium-dependent dopamine transporter", "assay": "Activity at human DAT expressed in MDCK cells assessed as dopamine release at 0.5 to 500 uM after 10 mins using [3H]-dopamine pretreated for 1 hr before compound addition followed by wash out by reversed transport efflux assay", "format": "cell-based", "method_in_brief": "as §3"}, "[10]": {"molecular_target": "T3, Sodium- and chloride-dependent GABA transporter 1", "assay": "Allosteric modulation of GAT-1 (unknown origin) expressed in african green monkey COS7 cells using [3H]-GABA as substrate at 20 uM", "format": "cell-based", "details": "COS-7", "method_in_brief": "(§4)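 Cells were preincubated with or without 20 μM compound for 10 min at room temperature. Uptake then ran with eight concentrations of unlabeled/radiolabeled substrate mix, in triplicate. Dopamine (99.9%:0.1%, 45 nM–100 μM) was used in hDAT MDCK cells and GABA (99.95%:0.05%) in GAT-1 COS-7 cells. Nonspecific uptake was subtracted, Michaelis–Menten Vmax/KM were fitted, and n≥3 independent assays were analysed by paired t-test.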"}, "[11]": {"molecular_target": "T2, Sodium-dependent dopamine transporter", "assay": "Non-competitive inhibition of human DAT expressed in MDCK cells using [3H]-dopamine as substrate", "format": "cell-based", "method_in_brief": "as §4"}, "[12]": {"molecular_target": "T3, Sodium- and chloride-dependent GABA transporter 1", "assay": "Non-competitive inhibition of GAT-1 (unknown origin) expressed in african green monkey COS7 cells using [3H]-GABA as substrate", "format": "cell-based", "details": "COS-7", "method_in_brief": "as §4"}, "[13]": {"molecular_target": "T4, Sodium- and chloride-dependent glycine transporter 1 (Homo sapiens, UniProt P48067)", "T4 sequence (P48067 whole entry)": "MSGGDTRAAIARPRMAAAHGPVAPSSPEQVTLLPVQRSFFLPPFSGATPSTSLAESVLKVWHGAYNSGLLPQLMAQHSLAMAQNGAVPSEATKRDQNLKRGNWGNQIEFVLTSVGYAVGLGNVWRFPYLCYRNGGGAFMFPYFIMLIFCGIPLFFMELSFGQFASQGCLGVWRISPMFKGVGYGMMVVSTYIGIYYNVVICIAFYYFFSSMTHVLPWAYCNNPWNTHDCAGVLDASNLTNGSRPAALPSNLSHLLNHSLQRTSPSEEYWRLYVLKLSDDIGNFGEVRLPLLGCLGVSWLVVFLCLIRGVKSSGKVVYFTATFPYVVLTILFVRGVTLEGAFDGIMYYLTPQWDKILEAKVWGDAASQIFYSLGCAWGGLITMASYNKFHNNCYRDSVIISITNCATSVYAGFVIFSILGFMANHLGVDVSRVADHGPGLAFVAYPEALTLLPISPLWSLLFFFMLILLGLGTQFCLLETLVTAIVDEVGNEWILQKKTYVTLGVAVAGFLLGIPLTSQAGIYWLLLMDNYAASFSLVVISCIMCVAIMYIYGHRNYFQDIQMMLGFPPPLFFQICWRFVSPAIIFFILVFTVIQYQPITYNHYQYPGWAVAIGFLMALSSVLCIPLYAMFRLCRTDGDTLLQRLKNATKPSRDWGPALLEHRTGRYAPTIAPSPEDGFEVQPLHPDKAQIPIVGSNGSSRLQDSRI", "assay": "Inhibition of GlyT1 (unknown origin) expressed in MDCK cells using [3H]-glycine as substrate after 10 mins by scintillation counting", "format": "cell-based", "method_in_brief": "as §1"}, "[14]": {"molecular_target": "T5, Excitatory amino acid transporter 3 (Homo sapiens, UniProt P43005)", "T5 sequence (P43005 whole entry)": "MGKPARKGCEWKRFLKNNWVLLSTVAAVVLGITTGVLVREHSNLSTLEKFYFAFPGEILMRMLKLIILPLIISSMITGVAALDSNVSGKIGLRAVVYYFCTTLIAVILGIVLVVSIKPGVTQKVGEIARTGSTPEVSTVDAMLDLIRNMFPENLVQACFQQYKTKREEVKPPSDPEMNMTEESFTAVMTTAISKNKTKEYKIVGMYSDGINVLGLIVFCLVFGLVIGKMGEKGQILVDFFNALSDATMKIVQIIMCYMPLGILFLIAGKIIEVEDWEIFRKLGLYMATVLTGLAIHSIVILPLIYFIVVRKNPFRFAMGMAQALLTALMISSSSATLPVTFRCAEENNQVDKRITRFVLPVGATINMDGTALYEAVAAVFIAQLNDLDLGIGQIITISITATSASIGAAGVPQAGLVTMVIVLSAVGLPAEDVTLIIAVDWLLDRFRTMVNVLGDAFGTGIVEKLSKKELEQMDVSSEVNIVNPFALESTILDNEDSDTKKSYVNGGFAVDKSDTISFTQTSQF", "assay": "Inhibition of EAAT3 (unknown origin) expressed in african green monkey COS7 cells using [3H]-glutamic acid as substrate after 10 mins by scintillation counting", "format": "cell-based, COS-7", "method_in_brief": "as §2"}, "[15]": {"molecular_target": "Excitatory amino acid transporter 2 (Homo sapiens, UniProt P43004)", "sequence (P43004 whole entry)": "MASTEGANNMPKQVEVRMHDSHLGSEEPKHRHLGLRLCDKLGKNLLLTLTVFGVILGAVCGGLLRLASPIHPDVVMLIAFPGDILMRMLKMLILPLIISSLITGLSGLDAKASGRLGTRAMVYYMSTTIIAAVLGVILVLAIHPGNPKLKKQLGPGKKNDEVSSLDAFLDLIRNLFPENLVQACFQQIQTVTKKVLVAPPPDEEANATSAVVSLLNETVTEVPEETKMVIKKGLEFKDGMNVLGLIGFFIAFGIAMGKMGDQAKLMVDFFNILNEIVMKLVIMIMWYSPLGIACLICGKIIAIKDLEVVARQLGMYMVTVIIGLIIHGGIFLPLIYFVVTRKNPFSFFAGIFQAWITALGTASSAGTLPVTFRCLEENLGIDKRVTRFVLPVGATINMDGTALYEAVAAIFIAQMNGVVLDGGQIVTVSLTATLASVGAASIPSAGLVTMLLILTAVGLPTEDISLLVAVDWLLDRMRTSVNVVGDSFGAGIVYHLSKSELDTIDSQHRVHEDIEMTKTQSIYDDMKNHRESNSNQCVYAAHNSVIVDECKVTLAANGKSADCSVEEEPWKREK", "assay": "Inhibition of EAAT2 (unknown origin) expressed in african green monkey COS7 cells using [3H]-glutamic acid as substrate after 10 mins by scintillation counting", "format": "cell-based, COS-7", "method_in_brief": "as §2"}, "[16]": {"molecular_target": "Excitatory amino acid transporter 1 (Homo sapiens, UniProt P43003)", "sequence (P43003 whole entry)": "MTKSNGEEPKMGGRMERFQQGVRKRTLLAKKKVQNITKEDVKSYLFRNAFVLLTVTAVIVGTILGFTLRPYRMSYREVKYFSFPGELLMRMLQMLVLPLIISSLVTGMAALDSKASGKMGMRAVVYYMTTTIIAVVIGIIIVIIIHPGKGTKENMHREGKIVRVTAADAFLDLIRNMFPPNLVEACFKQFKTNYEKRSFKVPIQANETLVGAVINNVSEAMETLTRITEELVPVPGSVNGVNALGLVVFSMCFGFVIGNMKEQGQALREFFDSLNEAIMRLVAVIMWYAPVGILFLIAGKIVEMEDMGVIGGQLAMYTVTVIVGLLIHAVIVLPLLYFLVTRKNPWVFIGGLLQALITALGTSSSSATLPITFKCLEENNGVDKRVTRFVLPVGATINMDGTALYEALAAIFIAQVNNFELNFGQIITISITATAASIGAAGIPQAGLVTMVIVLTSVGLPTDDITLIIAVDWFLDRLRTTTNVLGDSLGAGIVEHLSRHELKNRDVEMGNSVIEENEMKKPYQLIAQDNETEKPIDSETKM", "assay": "Inhibition of EAAT1 (unknown origin) expressed in african green monkey COS7 cells using [3H]-glutamic acid as substrate after 10 mins by scintillation counting", "format": "cell-based, COS-7", "method_in_brief": "as §2"}, "[17]": {"molecular_target": "T6, Sodium- and chloride-dependent GABA transporter 3 (Homo sapiens, UniProt P48066)", "T6 sequence (P48066 whole entry)": "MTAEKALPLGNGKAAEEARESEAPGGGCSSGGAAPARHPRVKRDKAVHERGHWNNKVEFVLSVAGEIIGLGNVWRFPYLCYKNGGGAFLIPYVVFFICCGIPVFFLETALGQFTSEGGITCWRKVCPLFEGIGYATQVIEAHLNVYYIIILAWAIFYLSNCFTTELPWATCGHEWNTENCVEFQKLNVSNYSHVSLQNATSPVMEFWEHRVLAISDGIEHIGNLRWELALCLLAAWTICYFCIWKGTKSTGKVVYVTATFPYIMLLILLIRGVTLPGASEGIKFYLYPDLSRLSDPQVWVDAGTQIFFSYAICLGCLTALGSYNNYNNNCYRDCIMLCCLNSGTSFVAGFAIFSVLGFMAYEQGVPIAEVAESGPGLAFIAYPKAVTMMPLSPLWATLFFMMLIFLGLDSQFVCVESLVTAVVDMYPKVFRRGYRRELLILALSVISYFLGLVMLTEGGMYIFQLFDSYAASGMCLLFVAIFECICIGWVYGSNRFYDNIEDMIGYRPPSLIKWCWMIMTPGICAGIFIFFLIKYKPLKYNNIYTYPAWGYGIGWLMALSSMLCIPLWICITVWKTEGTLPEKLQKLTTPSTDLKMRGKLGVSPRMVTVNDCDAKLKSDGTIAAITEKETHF", "assay": "Inhibition of GAT-3 (unknown origin) expressed in african green monkey COS7 cells using [3H]-GABA as substrate after 10 mins by scintillation counting", "format": "cell-based, COS-7", "method_in_brief": "as §2"}, "[18]": {"molecular_target": "T3, Sodium- and chloride-dependent GABA transporter 1", "assay": "Inhibition of GAT-1 (unknown origin) expressed in african green monkey COS7 cells using [3H]-GABA as substrate after 10 mins by scintillation counting", "format": "cell-based, COS-7", "method_in_brief": "as §2"}, "[19]": {"molecular_target": "T1, Sodium-dependent noradrenaline transporter", "assay": "Non-competitive inhibition of human NET expressed in COS-7 cells using [3H]-norepinephrine as substrate"}}, "note": "The source made the active and inactive calls. The rule behind the calls is not given here."}
{"smiles": "O[C@H]1OC[C@H](Cc2ccc3c(c2)OCO3)[C@H]1Cc1ccc2c(c1)OCO2", "values": [{"measurement": "IC50", "setting": "[1]", "value": "> 200", "unit": "µM"}, {"measurement": "IC50", "setting": "[2]", "value": "> 200", "unit": "µM"}, {"measurement": "IC50", "setting": "[3]", "value": 12, "unit": "µM"}, {"measurement": "inhibition", "setting": "[3]", "value": "Dose-dependent effect"}]}
{"smiles": "O=C(O)C1=CCCN(CCOC(c2ccc(C(F)(F)F)cc2)c2ccc(C(F)(F)F)cc2)C1", "values": [{"measurement": "IC50", "setting": "[4]", "value": 0.26, "unit": "µM"}]}
{"smiles": "O=C(O)C1=CCCN(CCON=C(c2ccccc2)c2ccccc2)C1", "values": [{"measurement": "IC50", "setting": "[4]", "value": 0.04, "unit": "µM"}]}
{"smiles": "COC1OC[C@@H](Cc2ccc3c(c2)OCO3)[C@@H]1Cc1ccc2c(c1)OCO2", "note": "(stereo partly drawn) [(-)-O-METHYLCUBEBIN]", "values": [{"measurement": "inhibition", "setting": "[5]", "value": "inactive"}, {"measurement": "IC50", "setting": "[1]", "value": 90.3, "unit": "µM"}, {"measurement": "IC50", "setting": "[3]", "value": 78.6, "unit": "µM"}]}
{"smiles": "O=C1OC[C@H](Cc2ccc3c(c2)OCO3)[C@H]1Cc1ccc2c(c1)OCO2", "note": "[HINOKININ]", "values": [{"measurement": "Activity", "setting": "[6]", "value": "Non-toxic"}, {"measurement": "Activity", "setting": "[7]", "value": "inactive"}, {"measurement": "Activity", "setting": "[8]", "value": "inactive"}, {"measurement": "Activity", "setting": "[9]", "value": "inactive"}, {"measurement": "Activity", "setting": "[10]", "value": "Active"}, {"measurement": "inhibition", "setting": "[11]", "value": "Active"}, {"measurement": "inhibition", "setting": "[12]", "value": "Active"}, {"measurement": "IC50", "setting": "[13]", "value": "> 500", "unit": "µM"}, {"measurement": "IC50", "setting": "[14]", "value": "> 500", "unit": "µM"}, {"measurement": "IC50", "setting": "[15]", "value": "> 100", "unit": "µM"}, {"measurement": "IC50", "setting": "[16]", "value": "> 500", "unit": "µM"}, {"measurement": "IC50", "setting": "[17]", "value": "> 500", "unit": "µM"}, {"measurement": "IC50", "setting": "[18]", "value": 20.6, "unit": "µM"}, {"measurement": "IC50", "setting": "[1]", "value": 175, "unit": "µM"}, {"measurement": "IC50", "setting": "[2]", "value": 8.76, "unit": "µM"}, {"measurement": "IC50", "setting": "[3]", "value": 8.35, "unit": "µM"}, {"measurement": "inhibition", "setting": "[3]", "value": "Dose-dependent effect"}, {"measurement": "inhibition", "setting": "[19]", "value": "Active"}]}
